# In ChEMBL document CHEMBL4354843, “Structure-Based Design of a Potent and Selective Covalent Inhibitor for SRC Kinase That Targets a P-Loop Cysteine” (J Med Chem, 2020):
# Tests used:
# [1] = system: MDA-MB-231; test: Antiproliferative activity against human MDA-MB-231 cells assessed as reduction in cell viability incubated for 72 hrs by cell-titer glo assay; conditions: MDA-MB-231, 72 h
# [2] = target: Atypical kinase COQ8A, mitochondrial (Homo sapiens) (UniProt Q8NI60); test: Binding affinity to wild-type human full length ADCK3 (M280 to Q647 residues) expressed in bacterial expression system assessed as residual binding level at 1 uM by Kinomescan method relative to control
# Outline: (§1)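 Active-site-directed KinomeScan competition binding panel covering 468 kinases, compound tested at 1 μM. Each readout is the kinase signal remaining with compound, expressed as a percentage of the DMSO control. […]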
# [3] = target: Calcium/calmodulin-dependent protein kinase type II subunit beta (Homo sapiens) (UniProt Q13554); test: Binding affinity to wild-type human partial length CAMK2B (M1 to Q380 residues) expressed in bacterial expression system assessed as residual binding level at 1 uM by Kinomescan method relative to control
# [4] = target: Dual specificity protein kinase CLK3 (Homo sapiens) (UniProt P49761); test: Binding affinity to wild-type human full length CLK3 (M1 to R490 residues) expressed in bacterial expression system assessed as residual binding level at 1 uM by Kinomescan method relative to control; outline: as §1
# [5] = target: Ephrin type-A receptor 2 (Homo sapiens) (UniProt P29317); test: Binding affinity to wild-type human partial length EPHA2 (T593 to V891 residues) expressed in bacterial expression system assessed as residual binding level at 1 uM by Kinomescan method relative to control
# [6] = target: Ephrin type-B receptor 4 (Homo sapiens) (UniProt P54760); test: Binding affinity to wild-type human partial length EPHB4 (H585 to G892 residues) expressed in bacterial expression system assessed as residual binding level at 1 uM by Kinomescan method relative to control
# [7] = target: Inhibitor of nuclear factor kappa-B kinase subunit epsilon (Homo sapiens) (UniProt Q14164); test: Binding affinity to wild-type human full length IKK-epsilon (M1 to V716 residues) expressed in mammalian expression system assessed as residual binding level at 1 uM by Kinomescan method relative to control; outline: as §1
# [8] = target: Insulin receptor-related protein (Homo sapiens) (UniProt P14616); test: Binding affinity to wild-type human partial length INSRR (R950 to E1278 residues) expressed in bacterial expression system assessed as residual binding level at 1 uM by Kinomescan method relative to control
# [9] = system: Mast/stem cell growth factor receptor Kit (Homo sapiens), P10721 [D816V]; test: Binding affinity to human partial length KIT D816V mutant (I571 to D952 residues) expressed in bacterial expression system assessed as residual binding level at 1 uM by Kinomescan method relative to control
# Outline: (§2)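 KinomeScan active site-directed competition binding panel (468 kinases), compound tested at 1 μM. Result expressed as remaining kinase signal versus DMSO control (percent of control).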
# [10] = target: Leukocyte tyrosine kinase receptor (Homo sapiens) (UniProt P29376); test: Binding affinity to wild-type human partial length LTK (P422 to S744 residues) expressed in bacterial expression system assessed as residual binding level at 1 uM by Kinomescan method relative to control
# [11] = target: Mitogen-activated protein kinase kinase kinase kinase 2 (Homo sapiens) (UniProt Q12851); test: Binding affinity to wild-type human partial length MAP4K2 (M1 to G318 residues) expressed in mammalian expression system assessed as residual binding level at 1 uM by Kinomescan method relative to control
# [12] = target: Serine/threonine-protein kinase MRCK beta (Homo sapiens) (UniProt Q9Y5S2); test: Binding affinity to wild-type human partial length MRCKB (L56 to S417 residues) expressed in bacterial expression system assessed as residual binding level at 1 uM by Kinomescan method relative to control
# [13] = target: Serine/threonine-protein kinase PAK 5 (Homo sapiens) (UniProt Q9P286); test: Binding affinity to wild-type human partial length PAK7 (Y400 to H719 residues) expressed in bacterial expression system assessed as residual binding level at 1 uM by Kinomescan method relative to control
# [14] = target: 3-phosphoinositide-dependent protein kinase 1 (Homo sapiens) (UniProt O15530); test: Binding affinity to wild-type human full length PDPK1 (M1 to Q556 residues) expressed in bacterial expression system assessed as residual binding level at 1 uM by Kinomescan method relative to control
# Outline: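 KinomeScan, an active site-directed competition binding panel of 468 kinases. The test compound was at 1 μM. The readout is remaining kinase binding as a percentage of the DMSO control. Scores above 35% were treated as weak binding and not listed.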
# [15] = target: Cyclin-dependent kinase 14 (Homo sapiens) (UniProt O94921); test: Binding affinity to wild-type human full length PFTK1 (M1 to H451 residues) expressed in bacterial expression system assessed as residual binding level at 1 uM by Kinomescan method relative to control
# Outline: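 Active-site-directed competition binding panel (KinomeScan) covering 468 kinases. Test agent was screened at 1 μM. The read-out is the remaining kinase signal expressed relative to a DMSO control. Scores above 35%, taken as weak binding, were not reported.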
# [16] = target: Serine/threonine-protein kinase PLK1 (Homo sapiens) (UniProt P53350); test: Binding affinity to wild-type human partial length PLK1 (A33 to F325 residues) expressed in mammalian expression system assessed as residual binding level at 1 uM by Kinomescan method relative to control
# [17] = system: Proto-oncogene tyrosine-protein kinase receptor Ret (Homo sapiens), P07949 [V804M]; test: Binding affinity to human partial length RET V804M mutant (E713 to D1014 residues) expressed in bacterial expression system assessed as residual binding level at 1 uM by Kinomescan method relative to control; outline: as §2
# [18] = target: Ribosomal protein S6 kinase alpha-1 (Homo sapiens) (UniProt Q15418); test: Binding affinity to wild-type human partial length C- terminal RSK1 kinase domain 2 (P360 to L681 residues) expressed in bacterial expression system assessed as residual binding level at 1 uM by Kinomescan method relative to control
# [19] = target: Ribosomal protein S6 kinase alpha-2 (Homo sapiens) (UniProt Q15349); test: Binding affinity to wild-type human partial length N- terminal RSK3 kinase domain 1 (M1 to Q385 residues) expressed in bacterial expression system assessed as residual binding level at 1 uM by Kinomescan method relative to control
# [20] = target: STE20-like serine/threonine-protein kinase (Homo sapiens) (UniProt Q9H2G2); test: Binding affinity to wild-type human partial length SLK (S14 to A307 residues) expressed in bacterial expression system assessed as residual binding level at 1 uM by Kinomescan method relative to control
# [21] = target: Serine/threonine-protein kinase TAO2 (Homo sapiens) (UniProt Q9UL54); test: Binding affinity to wild-type human partial length TAOK2 (M1 to A320 residues) expressed in mammalian expression system assessed as residual binding level at 1 uM by Kinomescan method relative to control
# [22] = target: TGF-beta receptor type-1 (Homo sapiens) (UniProt P36897); test: Binding affinity to wild-type human partial length TGFBR1 (D179 to M503 residues) expressed in bacterial expression system assessed as residual binding level at 1 uM by Kinomescan method relative to control
# Leukocyte tyrosine kinase receptor (Homo sapiens), sequence (P29376 whole entry, the tested form may be a part): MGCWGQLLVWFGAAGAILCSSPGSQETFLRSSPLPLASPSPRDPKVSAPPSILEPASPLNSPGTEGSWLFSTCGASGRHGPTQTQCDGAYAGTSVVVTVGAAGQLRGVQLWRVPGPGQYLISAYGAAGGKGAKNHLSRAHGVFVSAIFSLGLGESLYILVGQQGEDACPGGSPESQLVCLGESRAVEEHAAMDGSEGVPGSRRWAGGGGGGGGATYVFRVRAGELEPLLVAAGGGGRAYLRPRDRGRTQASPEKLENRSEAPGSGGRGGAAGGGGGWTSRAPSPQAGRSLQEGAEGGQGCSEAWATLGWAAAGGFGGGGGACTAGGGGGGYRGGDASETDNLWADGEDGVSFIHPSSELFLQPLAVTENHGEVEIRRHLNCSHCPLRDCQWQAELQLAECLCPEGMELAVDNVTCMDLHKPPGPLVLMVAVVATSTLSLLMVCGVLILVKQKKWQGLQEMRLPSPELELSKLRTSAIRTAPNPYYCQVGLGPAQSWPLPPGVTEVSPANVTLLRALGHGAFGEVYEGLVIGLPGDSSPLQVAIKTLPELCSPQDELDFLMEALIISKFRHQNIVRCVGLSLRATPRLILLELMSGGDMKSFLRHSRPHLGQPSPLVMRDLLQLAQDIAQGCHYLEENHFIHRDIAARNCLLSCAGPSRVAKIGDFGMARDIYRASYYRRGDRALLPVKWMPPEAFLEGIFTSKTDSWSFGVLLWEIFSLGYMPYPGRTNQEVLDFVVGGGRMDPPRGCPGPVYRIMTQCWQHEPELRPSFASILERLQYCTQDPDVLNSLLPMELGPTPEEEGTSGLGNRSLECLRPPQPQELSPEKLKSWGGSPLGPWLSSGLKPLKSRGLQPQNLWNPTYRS
# Calcium/calmodulin-dependent protein kinase type II subunit beta (Homo sapiens), sequence (Q13554 whole entry, the tested form may be a part): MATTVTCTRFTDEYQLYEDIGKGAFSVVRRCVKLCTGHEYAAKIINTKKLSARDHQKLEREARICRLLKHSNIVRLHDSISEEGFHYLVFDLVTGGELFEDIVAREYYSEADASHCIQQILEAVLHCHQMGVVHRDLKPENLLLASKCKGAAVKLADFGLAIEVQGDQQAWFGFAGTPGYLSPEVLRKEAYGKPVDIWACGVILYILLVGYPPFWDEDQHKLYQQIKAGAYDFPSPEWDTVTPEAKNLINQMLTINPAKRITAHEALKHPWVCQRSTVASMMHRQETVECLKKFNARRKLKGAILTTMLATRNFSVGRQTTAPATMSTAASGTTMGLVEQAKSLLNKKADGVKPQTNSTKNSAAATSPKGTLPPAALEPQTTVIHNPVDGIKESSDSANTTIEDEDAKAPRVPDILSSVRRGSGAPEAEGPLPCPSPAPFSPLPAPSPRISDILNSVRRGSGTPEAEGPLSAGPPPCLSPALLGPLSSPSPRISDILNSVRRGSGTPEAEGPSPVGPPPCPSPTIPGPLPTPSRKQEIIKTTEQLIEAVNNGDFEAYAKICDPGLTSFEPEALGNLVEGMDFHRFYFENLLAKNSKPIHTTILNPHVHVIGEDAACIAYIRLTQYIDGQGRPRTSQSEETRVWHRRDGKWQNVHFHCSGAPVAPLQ
# 3-phosphoinositide-dependent protein kinase 1 (Homo sapiens), sequence (O15530 whole entry, the tested form may be a part): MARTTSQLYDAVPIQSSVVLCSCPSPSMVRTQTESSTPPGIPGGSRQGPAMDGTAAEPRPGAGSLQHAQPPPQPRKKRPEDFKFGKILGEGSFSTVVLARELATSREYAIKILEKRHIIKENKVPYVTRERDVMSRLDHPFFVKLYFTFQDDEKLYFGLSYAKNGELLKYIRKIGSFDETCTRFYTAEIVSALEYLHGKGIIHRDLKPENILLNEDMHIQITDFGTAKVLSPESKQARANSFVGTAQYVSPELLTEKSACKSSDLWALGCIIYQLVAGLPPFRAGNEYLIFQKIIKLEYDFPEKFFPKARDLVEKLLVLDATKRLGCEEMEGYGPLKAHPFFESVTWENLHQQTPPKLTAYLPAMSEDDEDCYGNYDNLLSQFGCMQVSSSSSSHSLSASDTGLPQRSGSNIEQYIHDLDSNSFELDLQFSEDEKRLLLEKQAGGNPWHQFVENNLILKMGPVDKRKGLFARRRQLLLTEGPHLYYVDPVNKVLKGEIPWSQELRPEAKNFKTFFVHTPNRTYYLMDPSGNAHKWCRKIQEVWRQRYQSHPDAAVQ
# Mitogen-activated protein kinase kinase kinase kinase 2 (Homo sapiens), sequence (Q12851 whole entry, the tested form may be a part): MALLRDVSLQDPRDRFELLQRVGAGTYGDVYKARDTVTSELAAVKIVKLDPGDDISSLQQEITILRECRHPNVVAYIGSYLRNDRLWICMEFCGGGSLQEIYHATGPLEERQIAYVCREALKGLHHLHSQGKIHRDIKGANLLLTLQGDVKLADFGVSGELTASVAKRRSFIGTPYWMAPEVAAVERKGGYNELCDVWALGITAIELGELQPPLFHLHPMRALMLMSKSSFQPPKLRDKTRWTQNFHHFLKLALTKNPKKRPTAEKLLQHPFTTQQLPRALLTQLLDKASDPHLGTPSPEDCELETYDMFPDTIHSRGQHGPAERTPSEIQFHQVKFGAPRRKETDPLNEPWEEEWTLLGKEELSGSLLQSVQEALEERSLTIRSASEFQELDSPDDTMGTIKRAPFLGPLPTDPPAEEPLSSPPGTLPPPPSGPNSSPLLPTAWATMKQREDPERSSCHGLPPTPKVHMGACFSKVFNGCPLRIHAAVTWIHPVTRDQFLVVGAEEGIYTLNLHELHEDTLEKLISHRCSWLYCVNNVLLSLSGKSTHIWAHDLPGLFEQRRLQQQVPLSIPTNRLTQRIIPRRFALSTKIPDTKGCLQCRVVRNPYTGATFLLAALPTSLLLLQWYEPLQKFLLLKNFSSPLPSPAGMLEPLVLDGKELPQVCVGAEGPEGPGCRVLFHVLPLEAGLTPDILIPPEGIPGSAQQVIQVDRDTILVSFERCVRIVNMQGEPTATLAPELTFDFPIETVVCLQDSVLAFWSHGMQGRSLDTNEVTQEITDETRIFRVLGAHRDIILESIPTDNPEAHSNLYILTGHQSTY
# STE20-like serine/threonine-protein kinase (Homo sapiens), sequence (Q9H2G2 whole entry, looked up, the tested form may be a part): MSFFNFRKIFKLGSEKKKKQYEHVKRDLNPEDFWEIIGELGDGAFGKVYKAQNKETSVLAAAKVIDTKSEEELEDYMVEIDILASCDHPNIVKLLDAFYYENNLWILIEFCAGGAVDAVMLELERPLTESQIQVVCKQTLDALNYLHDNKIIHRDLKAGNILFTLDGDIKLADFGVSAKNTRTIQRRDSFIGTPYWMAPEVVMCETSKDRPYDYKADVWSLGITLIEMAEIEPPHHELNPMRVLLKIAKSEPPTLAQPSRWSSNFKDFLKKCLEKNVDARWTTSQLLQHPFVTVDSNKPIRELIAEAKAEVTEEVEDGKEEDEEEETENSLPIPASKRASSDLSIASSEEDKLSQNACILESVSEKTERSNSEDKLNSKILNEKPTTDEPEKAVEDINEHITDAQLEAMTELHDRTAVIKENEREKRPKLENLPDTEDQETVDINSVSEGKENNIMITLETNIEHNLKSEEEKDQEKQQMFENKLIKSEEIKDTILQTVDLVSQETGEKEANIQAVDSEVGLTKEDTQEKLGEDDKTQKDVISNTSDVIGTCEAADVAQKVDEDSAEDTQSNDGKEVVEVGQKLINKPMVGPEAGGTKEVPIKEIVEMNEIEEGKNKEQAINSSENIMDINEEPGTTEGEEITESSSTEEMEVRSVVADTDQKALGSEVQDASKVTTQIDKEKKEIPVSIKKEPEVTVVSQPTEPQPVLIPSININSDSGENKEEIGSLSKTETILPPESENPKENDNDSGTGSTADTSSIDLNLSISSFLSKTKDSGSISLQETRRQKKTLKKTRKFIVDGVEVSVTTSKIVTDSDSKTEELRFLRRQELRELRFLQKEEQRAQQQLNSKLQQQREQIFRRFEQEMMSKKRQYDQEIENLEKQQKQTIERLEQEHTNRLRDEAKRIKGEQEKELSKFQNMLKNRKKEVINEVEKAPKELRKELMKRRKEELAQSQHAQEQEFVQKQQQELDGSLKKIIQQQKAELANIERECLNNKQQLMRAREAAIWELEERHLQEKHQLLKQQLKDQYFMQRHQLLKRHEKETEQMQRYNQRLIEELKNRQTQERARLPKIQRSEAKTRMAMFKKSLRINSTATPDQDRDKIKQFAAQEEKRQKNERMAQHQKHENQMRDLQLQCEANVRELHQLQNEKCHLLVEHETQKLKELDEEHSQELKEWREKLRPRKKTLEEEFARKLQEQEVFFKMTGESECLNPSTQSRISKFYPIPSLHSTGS
# Atypical kinase COQ8A, mitochondrial (Homo sapiens), sequence (Q8NI60 163-647 limits assumed): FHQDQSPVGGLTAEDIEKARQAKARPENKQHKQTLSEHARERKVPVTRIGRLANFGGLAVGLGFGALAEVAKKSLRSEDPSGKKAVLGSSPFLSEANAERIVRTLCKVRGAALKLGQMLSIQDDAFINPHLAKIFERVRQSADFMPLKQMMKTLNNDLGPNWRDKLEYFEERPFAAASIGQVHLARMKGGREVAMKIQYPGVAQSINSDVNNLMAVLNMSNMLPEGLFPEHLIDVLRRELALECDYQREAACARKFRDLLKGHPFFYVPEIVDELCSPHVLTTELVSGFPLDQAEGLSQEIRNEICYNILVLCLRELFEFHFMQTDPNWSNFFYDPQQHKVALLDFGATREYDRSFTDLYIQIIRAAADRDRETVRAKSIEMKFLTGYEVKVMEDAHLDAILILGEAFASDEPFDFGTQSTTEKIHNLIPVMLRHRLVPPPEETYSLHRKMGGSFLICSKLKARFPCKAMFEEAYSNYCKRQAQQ
smiles,measurement,setting,value
C=CC(=O)Nc1ccccc1Nc1nc(Nc2ccc(N3CCN(C)CC3)cc2)ncc1C(=O)Nc1c(C)cccc1Cl,IC50,[1],300 nM
same,Activity,[2],100%
same,Activity,[3],100%
same,Activity,[4],100%
same,Activity,[5],100%
same,Activity,[6],100%
same,Activity,[7],100%
same,Activity,[8],100%
same,Activity,[9],100%
same,Activity,[10],100%
same,Activity,[11],100%
same,Activity,[12],100%
same,Activity,[13],100%
same,Activity,[14],93%
same,Activity,[15],100%
same,Activity,[16],100%
same,Activity,[17],100%
same,Activity,[18],100%
same,Activity,[19],100%
same,Activity,[20],100%
same,Activity,[21],100%
same,Activity,[22],100%
